Source: the RNAGym collection of RNA variant scans (doi:10.1038/s41586-018-0170-7)

B1: tRNA (parent)
chain: GUUCCGUUGGCGUAAUGGUAACGCGUCUCCCUCCUAAGGAGAAGACUGCGGGUUCGAGUCCCGUACGGAACG

Variants of: B1
Assay: yeast fitness, log relative to wild type (ln ratio); higher = fitter; tRNA-Arg(CCU), competitive growth, 37 C, 1 M NaCl
In short: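 Variants were counted by 125 bp paired-end Illumina sequencing after pools of a combinatorial tRNA-Arg(CCU) library, held on a HIS3 centromeric plasmid in BY4742 lacking the chromosomal gene, grew ~6.5 generations (~26.5 h) in SC-HIS 1M NaCl at 37 °C. Each genotype's fitness is the natural log of its generations relative to the wild type's. Generations were OD-scaled log2 output/input frequencies, inverse-variance weighted over replicates.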

Row | Variant | yeast fitness (ln)
1 | AGUCCGUUGGCGUAAUGGUAACGCGUCUCCCUCCUAAGGAGACGAUUGCGGGUUCGAGUCCCGUAAGGAACG | -0.156
2 | GGUCCUUUGGCGUAAUGGUAACGCGUCUCCCUCCUAAGGAGACGACUGCGGGUUCGAGUCCCGUAAGGAGCG | -0.137
3 | AGUCCUUUGGCGUAAUGGUAACGCGUUUCCCUCCUAAGGAGACGACUGCGGGUUCGAGUCCCGUACGGGUCG | -0.454
4 | AUUCCAUUGGCGUAAUGGUAACGCGUUUCCCUCCUAAGGAGACGAUUGCGGGUUCGAGUCCCGUAAGGGGUG | -0.302
5 | GGUCCGUUGGCGUAAUGGUAACGCGUUUCCCUCCUAAGGAGAAGACUGCGGGUUCGAGUCCCGUAUGGGGCG | -0.288
6 | GCUCCAUUGGCGUAAUGGUAACGCGUCUCCCUCCUAAGGAGAAGAUUGCGGGUUCGAGUCCCGUACGGAUCG | -0.0378
7 | ACUCCGUUGGCGUAAUGGUAACGCGUUUCCCUCCUAAGGAGAAGACUGCGGGUUCGAGUCCCGUACGGGUUG | -0.351
8 | AUUCCGUUGGCGUAAUGGUAACGCGUUUCCCUCCUAAGGAGAAGAUUGCGGGUUCGAGUCCCGUAUGGAGUG | -0.223
9 | GCUCCGUUGGCGUAAUGGUAACGCGUCUCCCUCCUAAGGAGAAGAUUGCGGGUUCGAGUCCCGUAAGGAGUG | -0.168
10 | GCUCCGUUGGCGUAAUGGUAACGCGUUUCCCUCCUAAGGAGAAGACUGCGGGUUCGAGUCCCGUAAGGAGCG | -0.105
11 | AUUCCUUUGGCGUAAUGGUAACGCGUCUCCCUCCUAAGGAGACGACUGCGGGUUCGAGUCCCGUAUGGAUUG | -0.38
12 | AGUCCAUUGGCGUAAUGGUAACGCGUCUCCCUCCUAAGGAGAAGAUUGCGGGUUCGAGUCCCGUACGGGUCG | -0.165
13 | AUUCCGUUGGCGUAAUGGUAACGCGUCUCCCUCCUAAGGAGACGAUUGCGGGUUCGAGUCCCGUACGGGACG | -0.261
14 | GUUCCAUUGGCGUAAUGGUAACGCGUCUCCCUCCUAAGGAGAAGAUUGCGGGUUCGAGUCCCGUACGGGGUG | -0.146
15 | GGUCCGUUGGCGUAAUGGUAACGCGUCUCCCUCCUAAGGAGAAGAUUGCGGGUUCGAGUCCCGUAUGGAAUG | -0.115
16 | GCUCCAUUGGCGUAAUGGUAACGCGUCUCCCUCCUAAGGAGAAGACUGCGGGUUCGAGUCCCGUACGGGAUG | -0.176
17 | GCUCCGUUGGCGUAAUGGUAACGCGUUUCCCUCCUAAGGAGACGACUGCGGGUUCGAGUCCCGUACGGGAUG | -0.144
18 | GCUCCGUUGGCGUAAUGGUAACGCGUUUCCCUCCUAAGGAGAAGAUUGCGGGUUCGAGUCCCGUACGGAUUG | -0.09
19 | GCUCCUUUGGCGUAAUGGUAACGCGUCUCCCUCCUAAGGAGAAGAUUGCGGGUUCGAGUCCCGUAUGGAUUG | -0.202

Row | Variant | yeast fitness (ln)
20 | GGUCCAUUGGCGUAAUGGUAACGCGUUUCCCUCCUAAGGAGACGACUGCGGGUUCGAGUCCCGUAUGGAUCG | -0.0534
21 | GGUCCUUUGGCGUAAUGGUAACGCGUUUCCCUCCUAAGGAGACGACUGCGGGUUCGAGUCCCGUAAGGGGCG | -0.219
22 | GGUCCGUUGGCGUAAUGGUAACGCGUUUCCCUCCUAAGGAGACGACUGCGGGUUCGAGUCCCGUAUGGAAUG | -0.364
23 | GCUCCGUUGGCGUAAUGGUAACGCGUCUCCCUCCUAAGGAGACGAUUGCGGGUUCGAGUCCCGUAAGGAGCG | -0.058
24 | AGUCCUUUGGCGUAAUGGUAACGCGUUUCCCUCCUAAGGAGACGACUGCGGGUUCGAGUCCCGUACGGGAUG | -0.479
25 | GGUCCAUUGGCGUAAUGGUAACGCGUCUCCCUCCUAAGGAGACGAUUGCGGGUUCGAGUCCCGUACGGAGCG | -0.148
26 | GGUCCGUUGGCGUAAUGGUAACGCGUCUCCCUCCUAAGGAGACGACUGCGGGUUCGAGUCCCGUACGGAGUG | -0.123
27 | ACUCCGUUGGCGUAAUGGUAACGCGUUUCCCUCCUAAGGAGACGACUGCGGGUUCGAGUCCCGUACGGAGUG | -0.0249
28 | ACUCCAUUGGCGUAAUGGUAACGCGUCUCCCUCCUAAGGAGAAGAUUGCGGGUUCGAGUCCCGUAUGGAUCG | -0.182
29 | GUUCCGUUGGCGUAAUGGUAACGCGUUUCCCUCCUAAGGAGAAGACUGCGGGUUCGAGUCCCGUACGGGAUG | -0.113
30 | GUUCCAUUGGCGUAAUGGUAACGCGUUUCCCUCCUAAGGAGAAGAUUGCGGGUUCGAGUCCCGUAUGGAGUG | -0.387
31 | GCUCCGUUGGCGUAAUGGUAACGCGUUUCCCUCCUAAGGAGACGACUGCGGGUUCGAGUCCCGUAAGGGGUG | -0.328
32 | ACUCCUUUGGCGUAAUGGUAACGCGUCUCCCUCCUAAGGAGAAGACUGCGGGUUCGAGUCCCGUAUGGAUUG | -0.095
33 | GGUCCUUUGGCGUAAUGGUAACGCGUCUCCCUCCUAAGGAGAAGACUGCGGGUUCGAGUCCCGUACGGGGCG | -0.171
34 | AUUCCUUUGGCGUAAUGGUAACGCGUCUCCCUCCUAAGGAGAAGAUUGCGGGUUCGAGUCCCGUAUGGAACG | -0.0919
35 | GUUCCGUUGGCGUAAUGGUAACGCGUUUCCCUCCUAAGGAGACGACUGCGGGUUCGAGUCCCGUACGGAGCG | -0.0631
36 | GGUCCUUUGGCGUAAUGGUAACGCGUCUCCCUCCUAAGGAGAAGACUGCGGGUUCGAGUCCCGUAUGGAUCG | -0.0342
37 | GCUCCGUUGGCGUAAUGGUAACGCGUCUCCCUCCUAAGGAGAAGAUUGCGGGUUCGAGUCCCGUAUGGAGCG | 0.0022
38 | GUUCCGUUGGCGUAAUGGUAACGCGUCUCCCUCCUAAGGAGACGACUGCGGGUUCGAGUCCCGUAAGGGGCG | -0.154
